Changes are numbered by the printed parent chain.
How the values were obtained:
[1] = target: Prostaglandin F synthase (Homo sapiens); assay: Inhibition of human PGF synthase assessed as decrease in PGF2alpha production
[2] = test system: Prostaglandin F synthase (Homo sapiens); assay: Inhibition of human PGF synthase assessed as decrease in PGF2alpha production at 10 uM relative to control
[3] = Apparent passive permeability of the compound by PAMPA; format: ADME
In short: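 Passive permeability by PAMPA, using a 2% lecithin in dodecane membrane. Run in triplicate.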

[4] = target: T1, Cytosolic phospholipase A2 (Homo sapiens) (UniProt P47712); assay: Inhibition of cPLA2 (unknown origin) at 10 uM relative to control
T1 sequence (whole entry): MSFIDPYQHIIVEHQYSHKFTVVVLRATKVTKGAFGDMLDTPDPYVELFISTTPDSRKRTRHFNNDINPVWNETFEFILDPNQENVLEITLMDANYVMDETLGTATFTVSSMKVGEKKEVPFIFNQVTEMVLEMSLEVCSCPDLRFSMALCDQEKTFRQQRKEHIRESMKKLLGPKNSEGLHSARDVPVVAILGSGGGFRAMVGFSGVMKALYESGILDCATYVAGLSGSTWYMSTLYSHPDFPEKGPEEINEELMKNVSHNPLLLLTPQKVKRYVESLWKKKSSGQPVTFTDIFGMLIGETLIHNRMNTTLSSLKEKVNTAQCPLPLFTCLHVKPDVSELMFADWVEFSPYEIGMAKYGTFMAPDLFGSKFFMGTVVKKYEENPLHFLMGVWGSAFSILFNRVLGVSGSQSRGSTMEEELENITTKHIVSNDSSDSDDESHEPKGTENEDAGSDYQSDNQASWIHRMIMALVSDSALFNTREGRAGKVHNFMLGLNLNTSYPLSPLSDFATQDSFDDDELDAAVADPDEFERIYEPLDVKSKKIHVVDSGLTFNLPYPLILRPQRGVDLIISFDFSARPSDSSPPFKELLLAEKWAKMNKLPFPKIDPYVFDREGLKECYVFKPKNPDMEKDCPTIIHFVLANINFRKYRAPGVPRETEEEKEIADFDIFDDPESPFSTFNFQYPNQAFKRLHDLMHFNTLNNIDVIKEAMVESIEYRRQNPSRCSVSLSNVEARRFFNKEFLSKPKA
In short: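 Selectivity panel against other prostanoid-pathway enzymes. % inhibition values are means of at least two experiments, each in duplicate.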

Prostaglandin E synthase [5] = target: T2, Prostaglandin E synthase (Homo sapiens, UniProt O14684); assay: Inhibition of mPGES1 in human A549 cells assessed as reduction in IL-1beta-induced PGE2 production preincubated for 30 mins followed by incubation with IL-1beta for 16 to 20 hrs measured after 10 mins by HTRF assay; format: cell-based
T2 sequence (O14684 whole entry): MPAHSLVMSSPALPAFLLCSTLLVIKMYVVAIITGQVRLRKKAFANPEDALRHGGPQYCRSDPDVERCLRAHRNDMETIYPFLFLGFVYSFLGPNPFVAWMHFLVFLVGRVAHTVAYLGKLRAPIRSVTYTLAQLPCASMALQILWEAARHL

[6] = Clearance in Sprague-Dawley rat at 1 mg/kg, iv; format: ADME, organism-based; details: in vivo
In short: (§1)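 Intravenous dose of 1 mg/kg; clearance and Vz derived from the i.v. arm. Rat (male Sprague-Dawley) vehicle 20% NMP + 20% ethanol + 60% PEG 200, mean ± SD (n = 3). Dog vehicle 20% NMP + 20% EtOH + 10% PG + 50% PEG 200:water (3:2). Monkey vehicle 10% NMP + 10% ethanol + 10% PEG + 70% PEG200:water (3:2).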

[7] = Cmax in cynomolgus monkey at 10 mg/kg, po; format: ADME, organism-based, Macaca fascicularis; parameters: dose 10 mg/kg, route oral; details: in vivo
In short: (§2)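 Single oral dose of 10 mg/kg. Cmax and AUC0-24 taken from the oral arm. Rat: male Sprague-Dawley, dosed in 0.5% methylcellulose suspension, mean ± SD (n = 3). Guinea pig: 20% NMP + 0.5% MC suspension, mean ± SD (n = 3). Dog and cynomolgus monkey: 2.5 μL/mL Tween 80 + 0.5 (w/v) MC suspension.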

[8] = AUC (0 to 24 hrs) in Dunkin-Hartley guinea pig at 10 mg/kg, po; format: ADME, organism-based, Cavia porcellus; parameters: time < 24 hr, dose 10 mg/kg, route oral; details: in vivo
In short: as §2

[9] = AUC (0 to 24 hrs) in Sprague-Dawley rat at 10 mg/kg, po; format: ADME, organism-based; parameters: dose 10 mg/kg, time < 24 hr, route oral; details: in vivo
In short: as §2

[10] = Ratio of drug uptake in brain to plasma of cynomolgus monkey at 10 mg/kg, po; format: ADME, organism-based, Macaca fascicularis; details: read-out: BPR
Prostaglandin E synthase [11] = target: T3, Prostaglandin E synthase (Canis lupus familiaris, UniProt A0SYQ0); assay: Inhibition of mPGES1 in dog whole blood assessed as reduction in LPS-induced PGE2 production measured after 20 to 24 hrs
T3 sequence (A0SYQ0 whole entry): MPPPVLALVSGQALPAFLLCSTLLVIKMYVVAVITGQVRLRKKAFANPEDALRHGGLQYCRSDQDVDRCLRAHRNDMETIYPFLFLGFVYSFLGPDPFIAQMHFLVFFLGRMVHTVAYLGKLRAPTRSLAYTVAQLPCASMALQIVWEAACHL
In short: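 Dog whole blood stimulated with LPS. […] At least two experiments, each in duplicate; run by an external contract lab.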

[12] = target: T4, Prostaglandin E synthase (Macaca fascicularis) (UniProt Q6PWL6); assay: Inhibition of mPGES1 in rhesus monkey whole blood assessed as reduction in LPS-induced PGE2 production at 10 uM measured after 20 to 24 hrs relative to control; details: Macaca mulatta
T4 sequence (whole entry): T2 sequence (O14684 whole entry) with V7A, V108L, A112V
In short: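 Rhesus monkey whole blood stimulated with LPS; PGE2 inhibition measured relative to vehicle control […]. At least two experiments, each in duplicate; run by an external contract lab.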

[13] = Oral bioavailability in Sprague-Dawley rat at 10 mg/kg; format: ADME, organism-based; details: in vivo
In short: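 Plasma PK after 1 mg/kg i.v. and 10 mg/kg p.o.; %F from both routes. Rat: male Sprague-Dawley, oral 0.5% methylcellulose suspension, i.v. 20% NMP/20% ethanol/60% PEG 200, n = 3. Dog oral: Tween 80 2.5 μL/mL + 0.5% MC suspension. Monkey oral: same Tween/MC suspension; i.v. 10% NMP/10% ethanol/10% PEG/70% PEG200-water premix.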

[14] = Ratio of drug uptake in brain to plasma of Sprague-Dawley rat at 10 mg/kg, po; format: ADME, organism-based; details: read-out: BPR
[15] = Half life in cynomolgus monkey at 10 mg/kg, po; format: ADME, organism-based, Macaca fascicularis; details: in vivo
In short: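 Half-life calculated from plasma profiles after oral dosing at 10 mg/kg. Rat: male Sprague-Dawley, 0.5% methylcellulose suspension, n = 3. Dog and cynomolgus monkey: Tween 80 (2.5 μL/mL) + 0.5 (w/v) MC suspension.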

[16] = Cmax in Dunkin-Hartley guinea pig at 10 mg/kg, po; format: ADME, organism-based, Cavia porcellus; parameters: dose 10 mg/kg, route oral; details: in vivo
In short: as §2

[17] = Apparent volume of distribution in cynomolgus monkey at 1 mg/kg, iv; format: ADME, organism-based, Macaca fascicularis; details: in vivo, read-out: Vz
In short: as §1

[18] = Cmax in Beagle dog at 10 mg/kg, po; format: ADME, organism-based, Canis lupus familiaris; parameters: dose 10 mg/kg, route oral; details: in vivo
In short: as §2

Structure (SMILES)	IC50 [1] [nM]	inhibition [2] [%]	Papp [3] [×10⁻⁶ cm/s]	inhibition [4] [%]	IC50 (Prostaglandin E synthase [5]) [nM]	clearance [6] [mL/min/kg]	Cmax [7] [ng/mL]	AUC(0-t) at 24 h [8] [ng·h/mL]	AUC(0-t) at 24 h [9] [ng·h/mL]	Kp [10]	IC50 (Prostaglandin E synthase [11]) [nM]	inhibition [12] [%]	bioavailability [13] [%]	Kp [14]	half-life [15] [h]	Cmax [16] [ng/mL]	Vd [17] [L/kg]	Cmax [18] [ng/mL]
CC1(C)Cc2c(c(C(=O)Nc3cc(C(F)(F)F)ccc3F)cc3nc(Nc4c(F)cccc4Cl)[nH]c23)O1	2470	99.2	0.62	22.9	9.6													
CC1(C)Cc2c(c(C(=O)Nc3ccc(F)c(C(F)(F)F)c3)cc3nc(Nc4c(F)cccc4Cl)[nH]c23)O1	2320	100	0.33		14	11.2	680	4120	11000	0.32	6220	50.4	91	0.18	6.45	361	1.83	492
CC1(C)Cc2c(c(C(=O)Nc3ccc(C(F)(F)F)cn3)cc3nc(Nc4c(Cl)cccc4Cl)[nH]c23)O1		15.4	0.63	4.3	4.1	16.2	323	639	4020	0.37	3540	37	43	0.16	5.3	91	4.1	336
Cc1cccc(Cl)c1Nc1nc2cc(C(=O)Nc3cc(C(F)(F)F)ccc3F)c3c(c2[nH]1)CC(C)(C)O3		17.9	1.34	5.1	30	8.2	499	408	2580	0.16	3030	48.2	14	0.04	12	80	2.1	843
Cn1c(Nc2c(F)cccc2Cl)nc2cc(C(=O)Nc3cccc(C(F)(F)F)c3)c3c(c21)CC(C)(C)O3	3180	61.4		10.6	3													

From ChEMBL document CHEMBL4219124, “Alleviating CYP and hERG liabilities by structure optimization of dihydrofuran-fused tricyclic benzo[d]imidazole series - Potent, selective and orally efficacious microsomal prostaglandin E synthase-1 (mPGES-1) inhibitors: Part-2” (Bioorg Med Chem Lett, 2018)
